According to ChEMBL document CHEMBL4321878, “Stereoselective Activity of 1-Propargyl-4-styrylpiperidine-like Analogues That Can Discriminate between Monoamine Oxidase Isoforms A and B” (J Med Chem, 2020):
Values belong to the compound of their own block, whether it stands above or below them. Calls of active or inactive are those of the source. The rule behind the calls is not given here.

Legend:
SH-SY5Y [1] = test: Cytotoxicity against human SH-SY5Y cells assessed as reduction in cell viability at 5 to 10 uM measured after 24 hrs by MTS assay; type: cell-based
Summary of the method: (§1)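 SH-SY5Y human neuroblastoma cells grown in Advanced DMEM with 10% FBS at 37 °C, 5% CO2, and switched to serum-depleted medium before treatment. Compounds (20 mM DMSO stocks) were applied at 5, 10 or 50 μM for 24 h. Viability read by MTS assay.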

[2] = Cytotoxicity against human SH-SY5Y cells assessed as cell viability at 50 uM measured after 24 hrs by MTS assay relative to control; type: cell-based; details: read-out: Activity; summary of the method: as §1
SH-SY5Y [3] = test: Neuroprotective activity against 6-OHDA-induced toxicity in human SH-SY5Y cells assessed as LDH release at 5 uM pretreated for 30 mins followed by 6-OHDA challenge and measured after 24 hrs by cytotox-onetm homogeneous membrane integrity assay (reference value: 135%); type: functional
SH-SY5Y [4] = test: Neuroprotective activity against 6-OHDA-induced toxicity in human SH-SY5Y cells assessed as reduction in propidium iodide positive cells at 5 uM pretreated for 30 mins followed by 6-OHDA challenge and measured after 24 hrs by propidium iodide staining-based flow cytometric analysis relative to 6-OHDA; type: functional
Summary of the method: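 SH-SY5Y cells were grown in Advanced DMEM with 10% FBS at 37 °C, 5% CO2 to 80% confluence, then switched to serum-depleted medium. Compound (5 μM, from a 20 mM DMSO stock) was added 30 min before 6-OHDA (100 μM). After 24 h, PI staining was read by flow cytometry. Runs were n ≥ 2, each in duplicate, with one-way ANOVA and Bonferroni.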

[5] = Apparent permeability in Sprague-Dawley rat ileum at 50 uM measured after 20 mins LC-MS/MS analysis; type: ADME, tissue-based
[6] = Chemical stability of the compound in D2O measured incubated for >1 year at room temperature under dark condition by NMR analysis; type: physicochemical
Mus musculus [7] = test: Ex vivo inhibition of MAOA/MAOB in Swiss mouse brain homogenates assessed as residual activity at 60 mg/kg, ip measured after 30 mins using p-tyramine as substrate by amplex red reagent-based horseradish peroxidase-coupled fluorescence assay relative to control; type: functional
Summary of the method: (§2)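 Male Swiss mice (n = 3 per group) received 60 mg/kg ip in 0.9% saline, or saline alone, 30 min before brain homogenate preparation. […] Residual activity reported as mean ± SD, n = 1 in triplicate.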

[8] = target: T1, Amine oxidase [flavin-containing] B (Mus musculus, UniProt Q8BW75); test: Inhibition of MAOB in Swiss mouse brain homogenates assessed as residual activity at 50 uM using benzylamine as substrate preincubated for 10 mins followed by substrate addition by amplex red reagent-based horseradish peroxidase-coupled fluorescence assay relative to control; type: tissue-based; details: read-out: Activity
T1 sequence (Q8BW75 whole entry): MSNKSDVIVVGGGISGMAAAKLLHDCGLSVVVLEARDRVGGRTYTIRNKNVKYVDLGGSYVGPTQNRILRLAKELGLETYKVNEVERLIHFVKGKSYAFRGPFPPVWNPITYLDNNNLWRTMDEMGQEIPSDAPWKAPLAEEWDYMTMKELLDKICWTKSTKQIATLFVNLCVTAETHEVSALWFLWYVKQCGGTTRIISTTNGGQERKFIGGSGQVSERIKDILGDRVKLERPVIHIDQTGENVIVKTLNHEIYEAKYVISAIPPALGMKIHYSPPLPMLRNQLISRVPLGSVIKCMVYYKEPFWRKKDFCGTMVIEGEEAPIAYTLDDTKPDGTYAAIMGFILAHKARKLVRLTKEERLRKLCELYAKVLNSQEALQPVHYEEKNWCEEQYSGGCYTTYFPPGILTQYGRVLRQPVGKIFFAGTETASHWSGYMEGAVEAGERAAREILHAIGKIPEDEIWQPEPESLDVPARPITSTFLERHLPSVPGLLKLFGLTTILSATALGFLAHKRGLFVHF

Mus musculus [9] = test: Ex vivo inhibition of MAOB in Swiss mouse brain homogenates assessed as residual activity at 60 mg/kg, ip measured after 30 mins using benzylamine as substrate by amplex red reagent-based horseradish peroxidase-coupled fluorescence assay relative to control; type: functional; summary of the method: as §2
Mus musculus [10] = test: Ex vivo inhibition of MAOB in ip dosed Swiss mouse brain homogenates measured after 30 mins using benzylamine as substrate by amplex red reagent-based horseradish peroxidase-coupled fluorescence assay; type: functional; details: 0.5 h
Mus musculus [11] = test: (§3) Ex vivo inhibition of MAOB in Swiss mouse brain homogenates assessed as residual activity at 0.3 mg/kg, ip measured after 30 mins using benzylamine as substrate by amplex red reagent-based horseradish peroxidase-coupled fluorescence assay relative to control; type: functional
Mus musculus [12] = test: as §3, with “ip administered once daily for 10 days” for “ip”, “measured” for “measured after”, “mins post-last dose” for “mins”; type: functional
Mus musculus [13] = test: Ex vivo inhibition of MAOB in Swiss mouse brain homogenates assessed as residual activity at 30 mg/kg, po administered via gavage measured after 90 mins using benzylamine as substrate by amplex red reagent-based horseradish peroxidase-coupled fluorescence assay relative to control; type: functional
Mus musculus [14] = test: Effect on spontaneous locomotor activity in Swiss mouse assessed as change in number of light beam crossings at 0.3 mg/kg, ip administered […] and monitored for 5 mins; type: ADME, organism-based; details: in vivo
Mus musculus [15] = test: Effect on spontaneous locomotor activity in Swiss mouse assessed as change in number of light beam crossings at >10 mg/kg, ip measured after 30 mins and monitored for 5 mins; type: ADME, organism-based; details: in vivo
Summary of the method: (§4)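 Male Swiss mice given single ip doses of ≥10 mg/kg in 0.9% saline, tested 30 min later in the hole-board test combined with spontaneous locomotor activity recording.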

Mus musculus [16] = test: Effect on behavioral changes in Swiss mouse at >10 mg/kg, ip measured after 30 mins and monitored for 5 mins by hole-board test; type: ADME, organism-based; details: in vivo; summary of the method: as §4
Mus musculus [17] = test: Effect on behavioral changes in Swiss mouse at 0.3 mg/kg, ip administered […] and monitored for 5 mins by hole-board test; type: ADME, organism-based; details: in vivo
[18] = Toxicity in Swiss mouse assessed as change in body weight at 0.3 mg/kg, ip administered once daily for 10 days measured during compound dosing; type: organism-based; details: in vivo, 240 h
[19] = Toxicity in Swiss mouse assessed as change in behavior at 0.3 mg/kg, ip administered once daily for 10 days measured during compound dosing; type: organism-based; details: in vivo, 240 h
[20] = Thermodynamic solubility of the compound in pH 7.4 phosphate buffered saline assessed per […] at 7 to 9 mg incubated for 24 hrs under shaking condition by HPLC analysis; type: physicochemical; details: in vitro, pH 7.4, 24 h
[21] = Photoisomerization of the compound in D2O incubated for 7 days under sunlight by NMR analysis
[22] = target: T2, Amine oxidase [flavin-containing] A (Mus musculus, UniProt Q64133); test: Inhibition of MAOA in Swiss mouse brain homogenates assessed as residual activity at 50 uM using 5-HT as substrate preincubated for 10 mins followed by substrate addition by amplex red reagent-based horseradish peroxidase-coupled fluorescence assay relative to control; type: tissue-based; details: read-out: Activity
T2 sequence (Q64133 whole entry): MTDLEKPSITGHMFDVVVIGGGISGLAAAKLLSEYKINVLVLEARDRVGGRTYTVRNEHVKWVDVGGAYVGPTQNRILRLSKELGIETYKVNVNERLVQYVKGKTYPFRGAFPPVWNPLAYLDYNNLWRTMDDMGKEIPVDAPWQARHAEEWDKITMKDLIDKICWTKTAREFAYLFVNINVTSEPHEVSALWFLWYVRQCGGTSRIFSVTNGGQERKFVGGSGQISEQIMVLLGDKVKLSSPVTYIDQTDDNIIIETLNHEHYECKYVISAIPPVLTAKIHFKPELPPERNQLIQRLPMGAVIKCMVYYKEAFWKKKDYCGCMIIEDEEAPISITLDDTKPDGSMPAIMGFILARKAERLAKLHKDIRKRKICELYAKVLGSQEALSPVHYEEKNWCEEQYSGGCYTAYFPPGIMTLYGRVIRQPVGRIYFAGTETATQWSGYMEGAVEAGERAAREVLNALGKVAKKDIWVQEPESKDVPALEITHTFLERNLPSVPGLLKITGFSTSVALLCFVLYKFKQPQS

Mus musculus [23] = test: Ex vivo inhibition of MAOA in Swiss mouse brain homogenates assessed as residual activity at 60 mg/kg, ip measured after 30 mins using 5-HT as substrate by amplex red reagent-based horseradish peroxidase-coupled fluorescence assay relative to control; type: functional; summary of the method: as §2
Mus musculus [24] = test: Ex vivo inhibition of MAOA in ip dosed Swiss mouse brain homogenates measured after 30 mins using 5-HT as substrate by amplex red reagent-based horseradish peroxidase-coupled fluorescence assay; type: functional
Mus musculus [25] = test: Ex vivo inhibition of MAOA in Swiss mouse brain homogenates assessed as residual activity at 0.3 mg/kg, ip measured after 30 mins using 5-HT as substrate by amplex red reagent-based horseradish peroxidase-coupled fluorescence assay relative to control; type: functional
Mus musculus [26] = test: Ex vivo inhibition of MAOA in Swiss mouse brain homogenates assessed as residual activity at 0.3 mg/kg, ip administered once daily for 10 days measured 30 mins post-last dose using 5-HT as substrate by amplex red reagent-based horseradish peroxidase-coupled fluorescence assay relative to control; type: functional
Mus musculus [27] = test: Ex vivo inhibition of MAOA in Swiss mouse brain homogenates assessed as residual activity at 30 mg/kg, po administered via gavage measured after 90 mins using 5-HT as substrate by amplex red reagent-based horseradish peroxidase-coupled fluorescence assay relative to control; type: functional
[28] = Apparent permeability across absorptive direction in Sprague-Dawley rat ileum at 50 uM measured after 20 mins LC-MS/MS analysis; type: ADME, tissue-based
[29] = Apparent permeability across eliminatory direction in Sprague-Dawley rat ileum at 50 uM measured after 20 mins LC-MS/MS analysis; type: ADME, tissue-based
Mus musculus [30] = test: Antidepressant-like activity in Swiss mouse assessed as reduction in immobility time at 1 to 30 mg/kg, ip administered as single dose for 30 mins prior to testing measured for last 4 mins of 6 mins test by tail suspension test; type: functional, organism-based
Mus musculus [31] = test: Antianxiety activity in Swiss mouse assessed as increase in open arm entries at 3 mg/kg, ip measured after 30 mins and monitored for 5 mins by elevated plus maze test relative to control; type: functional
Mus musculus [32] = test: Antianxiety activity in Swiss mouse assessed as increase in time spent in open arm entries at 3 mg/kg, ip measured after 30 mins and monitored for 5 mins by elevated plus maze test relative to control; type: functional
Mus musculus [33] = test: Effect on spontaneous locomotor activity in Swiss mouse assessed as change in number of light beam crossings at 3 mg/kg, ip measured after 30 mins and monitored for 5 mins; type: ADME, organism-based; details: in vivo
Mus musculus [34] = test: Antidepressant-like activity in Swiss mouse assessed as reduction in immobility time at 0.3 mg/kg, ip administered once daily for 10 days measured for last 4 mins of 6 mins test at 30 mins post-last dose test by tail suspension test; type: functional, organism-based
Summary of the method: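 Male Swiss mice injected ip daily with 0.3 mg/kg in 0.9% saline for 10 days (n = 10; saline controls n = 8). Tail suspension test on day 10, 30 min after the injection. Immobility time reported as mean ± SEM and compared by unpaired t-test.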

Mus musculus [35] = test: Antianxiety activity in Swiss mouse at 0.3 mg/kg, ip […] and monitored for 5 mins by elevated plus maze test; type: functional, organism-based

Compound: C#CCN1CCC(/C=C/c2ccc(C(F)(F)F)cc2)CC1.Cl
Activity (SH-SY5Y [1]): Non-Toxic | viability at 24 h, 50 µM [2]: > 80% | Activity (SH-SY5Y [3]): 87% | fold change (FC) (SH-SY5Y [4]): 0.65 | Papp [5]: Impermeable

Stability [6]: Stable | activity at 50 µM [8]: -7.7%
Compound: C#CCN1CCC(CCc2ccc(C(F)(F)F)cc2)CC1.Cl
Activity (SH-SY5Y [1]): Non-Toxic | viability at 24 h, 50 µM [2]: > 80% | Activity (Mus musculus [7]): 77.2% | Activity (Mus musculus [9]): 24.3% | ED50 (Mus musculus [10]): 1.38 mg/kg | Activity (Mus musculus [11]): 83.4% | Activity (Mus musculus [12]): 28.3% | Activity (Mus musculus [13]): 30.5% | Activity (Mus musculus [14]): Toxic | Activity (Mus musculus [15]): Toxic | Activity (Mus musculus [16]): Toxic | Activity (Mus musculus [17]): Toxic | Activity [18]: Non-Toxic | Activity [19]: Non-Toxic

Therm solubility [20]: ≥ 34.4 mg/mL | Stability [6]: Stable | activity at 50 µM [22]: -1.3% | inhibition (Mus musculus [24]): Dose-dependent effect | Papp A→B at 20 min, 50 µM [28]: 10.8 ×10⁻⁶ cm/s | Papp at 20 min, 50 µM [29]: 35.4 ×10⁻⁶ cm/s
Compound: C#CCN1CCC(/C=C\c2cccc(F)c2)CC1.Cl
Drug metabolism [21]: Metabolite not detected | Activity (SH-SY5Y [1]): Non-Toxic | viability at 24 h, 50 µM [2]: > 80% | Activity (Mus musculus [23]): 1.6% | Activity (Mus musculus [7]): 14.2% | ED50 (Mus musculus [24]; 0.5 h): 0.43 mg/kg | Activity (Mus musculus [25]): 67.8% | Activity (Mus musculus [26]): 9.5% | Activity (Mus musculus [27]): 45.3% | Activity (Mus musculus [30]): inactive | fold change (FC) (Mus musculus [31]): 2 | fold change (FC) (Mus musculus [32]): 2.1 | Activity (Mus musculus [33]): Non-Toxic | Activity (Mus musculus [34]): Active | Activity (Mus musculus [35]): inactive | Activity (Mus musculus [14]): Non-Toxic | Activity [18]: Non-Toxic | Activity [19]: Non-Toxic
